Laboratory results reported in the RNAGym collection of RNA variant scans (doi:10.1101/gad.245936.114).
Fewer inactive variants are shown than the library holds.

B1: tRNA (parent)
chain: CUCUCGGUAGCCAAGUUGGUUUAAGGCGCAAGACUUUAAUUUAUCACUACGAAAUCUUGAGAUCGGGCGUUCGACUCGCCCCCGGGAGAUUUUUUCCUCGAGCAA

Variants of: B1
Test: nonsense suppression (GFP-seq) (ratio to wild type); higher = more function; SUP4oc tRNA, yeast GFP reporter sort-seq
Method in brief: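 To measure nonsense suppression, tRNA variants from a library carrying ~3% random mutations were integrated into the yeast genome alongside RFP and a GFP ochre reporter under galactose control. Growth took place in raffinose/galactose medium supplemented with 80 mg/L adenine, followed by sorting into GFP/RFP bins and Illumina sequencing of each bin (phred ≥30). For each variant with ≥100 reads and ≥30 cells, the bin median GFP/RFP values were weighted by its estimated cell share per bin and referenced to the unmutated parent tRNA.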
With CUCUCGGUAGCCAAGUUGGUUUAAUGCGCAAGACUUUAAUUUAUCACUACGAAAUCUGGAGAUCGGGGGUUCGACUCGCCCCCGGGAGAUUUUUUCCUCGAGCAA [G25U U58G C68G] the nonsense suppression was ≤ 0.026. In the case of CUCUCGGUAGCAAAGUUGGUUUAAGGCGCAAGAUUUUAAUUUAUCACUACGAAAUCUUGAGAUCGGGCGUUCGACUCGCCCCCGGGAGAUUUUUUCCUCGAGCAA [C12A C34U], the nonsense suppression is reported as 0.94. In the case of UUCUCGGUAGCCAGGUUGGUUUAAGGCGCAGGACUUUAAUUUAUCACUACGAAAUCUGGAGAUCGGGCGUUCGACUCGCCCCCGGGAGAUUUUUUCCUCGAGCAA [C1U A14G A31G U58G], the nonsense suppression is reported as ≤ 0.026. In the case of CUCUCGGUAGCCAAGUUGGUUUAAGGCGUAGGACUUUAAUUUAUCACUACGAAAUCUUGAGAUCGGGCGUUCGACUCGCCCCCGGGAGAUUUUUUCCUCGAGCAA [C29U A31G], the nonsense suppression is reported as 0.0421. Work on CUCCCGGUAGCCAAGUUGGUUUAAGGUGCAAGACUUUAAUUUAUCACUACGAAAUCUUGAAAUCGGGCGUUCGACUCGCCCCCGGGAGAUUUUUUCCUCGAGCAA [U4C C27U G61A] yielded a nonsense suppression of 0.205. Work on CUCUCGGUAGCCAAGUUGGUUUAAGGCGCAAGACUUUAAUUUAUCACUACGAACUCUUGAGAUCGGGCGUUCGACUCGCGCCCGGGAGAUUUUUUCCUCGAGCAA [A54C C80G] yielded a nonsense suppression of 0.0733. With CUCUCGGUAGCCAAGUUGGUUUAAGGCGCAAGAAUUUAAUUUAUCACUACGAAUUCUUGAGAUCGGGCGUACGAAUCGCCCCCGGGAGAUUUUUUCCUCGAGCAA [C34A A54U U71A C75A] the nonsense suppression was ≤ 0.026. Work on CUCUCGGUAGUCAAGUUGGUUUAAGGCGCAAGACUUUAAUUUAUCACUACGAAAUCUUGAGAUCGGGCGUUCGAAUCGCCCCCGGGAGAUUUUUUCCUCGAGCAA [C11U C75A] yielded a nonsense suppression of 0.168. With CUCUCGGUAGCCAAGUUGGUUUAAGGCGCAACACUUUAAUUUAUCACUACGAAAUCUUGAGGUCGGGCGUUCGACUCGCUCCCGGGAGAUUUUUUCCUCGAGCAA [G32C A62G C80U] the nonsense suppression was ≤ 0.026. CUCUCGGUAGCCAAGUGGGUUUAAGGCCCAAGACUUUAAUUUAUCACUACGAAAUCUUGAGAUCGGGCGUUCGACUCGCCCCCGGGAGAUUUUUUCCUCGAGCAA [U17G G28C] showed a nonsense suppression of 0.209. For CUCCCGGUAGCCGAGUUGGUUUAAGGCGCAAGACUUUAAUUUAUCACUACGAAAUCUUGAGAUCGGGCGUUCGACUCGCCCCUGGGAGAUUUUUUCCUCGAGCAA [U4C A13G C83U], the nonsense suppression was 0.334. CUCUCGGUAGCCAAGUUGGUUUAAGGCGCAAGACUUUAAUUUAUCACUACGAAAUCUUGAGAUCCCGCGUUCGACCCGCCCCCGGGAGAUUUUUUCCUCGAGCAA [G65C G66C U76C] gave a nonsense suppression of 0.793. CUCUCGGUAGCCGAGAUGGUUUAAGGCGCAAGACUUUAAUUUAUCACUACGAAAUCUUGAGAUCGGGCGUUCGACUCGCCCCCGGGAGAUUUUUUCCUCGAGCAA [A13G U16A] showed a nonsense suppression of 0.0391. With CUCUCGGUAGCCAAGUUGGUUUAUGGCGCAAGACUUUAAUUUAUCACUACGAAAUCUCGAGAUCGGGCGUUCGACUCGCCCCCGAGAGAUUUUUUCCUCGAGCAA [A24U U58C G85A] the nonsense suppression was ≤ 0.026. For CACUCGGUAGCCAAGUUGGUUUAAGGCGCAUGGCUUUAAUUUAUCACUACGAAAUCUAGAGAUCGGGCGUUCGACUCGCCCCCGGGAGAUUUUUUCCUCGAGCAA [U2A A31U A33G U58A], the nonsense suppression was ≤ 0.026. In the case of CUCUCGGUAGCCAGGUUGGUUUAAGGCGCAAGACUUUAAUUUAUCACUACGAAAUCUUGAGAUCGGGCGUUCGACUCGCCCCCGGGUGAUUUUUUCCUCGAGCAA [A14G A87U], the nonsense suppression is reported as ≤ 0.026. With CUCUCGGUAGCCAAGUUGUUUUAAGGCACAAGACUUUAAUUUAUCACUACGAAAUGUUGAGAUCGGGCGUUCGACUCGCCCCCGGGAGAUUUUUUCCUCGAGCAA [G19U G28A C56G] the nonsense suppression was ≤ 0.026. With CUCUCGGUAGCCACGUUGGUUUAAGGCGCAGGACUUUAAUUUAUCACUACGAAAUCUUGAGAUCGGGCGUUCGUCUCGCGCCCGGGAGAUUUUUUCCUCGAGCAA [A14C A31G A74U C80G] the nonsense suppression was ≤ 0.026. With CUCUCGGUAGUCAAGUUGGUUUAAGGCGCAAGACUUUAAUUUAUCACUACGAAAUCUUGAGAUCGGGAGUUCGACCCGCCCCGGGGAGAUUUUUUCCUCGAGCAA [C11U C68A U76C C83G] the nonsense suppression was ≤ 0.026. With CGCUCGGUAGCCAAGUUGGUUUAAGGCGCAAGACUUUAAUUUAUCACUACGAAACCUUGAGAUCGGGCGUUCGACUCGCCCCCGGGAGAUUUUUUCCUCGAGCAA [U2G U55C] the nonsense suppression was 0.053. With CUCUCGGUAGCCAAGUUGGUUUAAGGCGCAAGACUUUAAUUUAUCACUACGAACUCUUGAGAUCGGGCGUUCGACUCGCCCUCGGGAGAUUUUUUCCUCGAGCAA [A54C C82U] the nonsense suppression was 0.211. For CUCUCGGUACCCAAUUUGGUUUAAGGCGCAAGUCUUUAAUUUAUCACUACGAAAUCUUGAGAUCGGGCGUUCGACUCGCCCCCGGGAGAUUUUUUCCUCGAGCAA [G10C G15U A33U], the nonsense suppression was ≤ 0.026. For CUCUCGGUAGCCAAGUUGGUUUAAGGCGCUAGACUUUAAUUUAUCACUACGAAAUCUUGUGAUCGGGCGUUCGACUCGCCCCCGGGAGAUUUUUUCCUCGAGCAA [A30U A60U], the nonsense suppression was 0.769. For CUCUCGGUAGCCAAGUUGGUUUAAGGCGCAAGACUUUAAUUUAUCACUACGAAAUCUUGAGAUCGGGCUUUGGACUCGCCCCCGGGAGAUUUUUUCCUCGAGCAA [G69U C72G], the nonsense suppression was ≤ 0.026. With CUUCGGUAGCCAAAGUAGGUUUAAGGCGCAAGACUUUAAUUUAUCACUACGAAAUCAUGAGAUCGGGCGUUCGACUCGCCCCCGGGAGAUUUUUUCCUCGAGCAA [C3U U4C C5G G7U U8A A9G G10C C12A U17A U57A] the nonsense suppression was ≤ 0.026. In the case of CUCCCGGUAGCCAAAUUGGUAUAAGGCGCAAGACUUUAAUUUAUCACUACGAAAUCUUGAGAUCGGGCGUUCGACUCGCCCCCGGGAGAUUUUUUCCUCGAGCAA [U4C G15A U21A], the nonsense suppression is reported as 0.214. CUCUCGGUAGCCAAGUAGGUUUAUGGCGCAAGACUUUAAUUUAUCACUACGAAAUCUUGAGAUCGGGCGUUCGACUCGCCCCCGGGAGAUUUUUUCCUCGAGCAA [U17A A24U] gave a nonsense suppression of 0.2.
